Bioassay records deposited in PubChem by several laboratories.
ABHD5-PLIN5 inh = ABHD5-PLIN5 protein interaction inhibition | actives 0.78% (n = 360,000) | Split G. princeps luciferase complementation, luminescence, 4 h | Q00G26+Q8WTS1 | inhibition, % at 4 µM;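 active = inhibition above the mean inhibition across every tested compound plus 3 SD, cut at about 22% in these data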
UPR XBP1 act = activators of adaptive arm of unfolded protein response (XBP1); CHO-XBP1 luciferase reporter, IRE1-XBP1 UPR activation, luminescence; percent of tunicamycin response, DMSO as zero; activation, % at 20 µM; actives 0.33% (n = 330,000); AID 463104;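 active = versus positive control, 20 µM dose yields 30% or more activation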
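Assay system: CHO-XBP1 luciferase reporter cells; Schedule: 6 h treatment, 37 °C; Detection: glow luminescence from Steady-Glo reagent; Benchmarks: high control tunicamycin 10 µg/mL final, low control DMSO vehicle only.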
Exocytosis inh = blocks lytic granule exocytosis; TALL-104 LAMP-1 surface exposure, flow cytometry; cells stimulated with thapsigargin and PMA; inhibition, % at 10 µM; actives 0.66% (n = 360,000); AID 651702;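 active = inhibition above about 55%, limit read from the data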
Mdm2 MdmX PPI = inhibitors of human Mdm2/MdmX interaction; AID 485346; actives 3% (n = 330,000); inhibition, % at 8 µM; SaOS-2 split-luciferase Mdm2/MdmX complementation, luminescence; O15151+Q00987;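 active = inhibition of at least 50% at 8 µM in the primary screen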
Target sequence (O15151 whole entry, looked up): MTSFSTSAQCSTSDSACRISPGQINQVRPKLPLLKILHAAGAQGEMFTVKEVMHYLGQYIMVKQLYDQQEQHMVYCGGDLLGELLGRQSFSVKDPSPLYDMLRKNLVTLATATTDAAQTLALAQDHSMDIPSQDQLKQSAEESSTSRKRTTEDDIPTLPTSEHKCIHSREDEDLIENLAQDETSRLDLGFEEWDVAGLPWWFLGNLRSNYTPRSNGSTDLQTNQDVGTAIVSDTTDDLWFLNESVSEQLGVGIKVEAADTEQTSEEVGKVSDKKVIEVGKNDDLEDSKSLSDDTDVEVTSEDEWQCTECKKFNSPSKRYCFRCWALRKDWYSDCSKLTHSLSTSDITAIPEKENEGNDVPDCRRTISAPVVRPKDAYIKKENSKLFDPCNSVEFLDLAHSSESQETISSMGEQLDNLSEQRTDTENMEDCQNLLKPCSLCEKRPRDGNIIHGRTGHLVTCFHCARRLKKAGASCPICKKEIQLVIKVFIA
Target sequence (Q00987 whole entry, looked up): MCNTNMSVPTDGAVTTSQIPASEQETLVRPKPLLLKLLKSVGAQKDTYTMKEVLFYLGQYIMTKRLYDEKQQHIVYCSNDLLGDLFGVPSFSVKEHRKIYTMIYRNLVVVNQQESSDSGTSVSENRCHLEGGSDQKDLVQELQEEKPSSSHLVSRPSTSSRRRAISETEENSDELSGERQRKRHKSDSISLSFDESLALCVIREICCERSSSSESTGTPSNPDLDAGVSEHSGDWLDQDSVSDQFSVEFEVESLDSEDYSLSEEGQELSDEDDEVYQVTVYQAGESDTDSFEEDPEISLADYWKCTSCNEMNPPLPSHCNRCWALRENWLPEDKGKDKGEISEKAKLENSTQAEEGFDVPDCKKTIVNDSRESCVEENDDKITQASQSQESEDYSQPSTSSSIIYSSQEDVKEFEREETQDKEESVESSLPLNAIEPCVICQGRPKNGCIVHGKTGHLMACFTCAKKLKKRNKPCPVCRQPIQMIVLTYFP
UPR CHOP act = apoptotic UPR (CHOP) activation | CHO-CHOP luciferase reporter, luminescence; percent of tunicamycin response over DMSO baseline | activation, % at 10 µM | actives 0.34% (n = 330,000);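 active = at 10 µM dose, activation of 40% or more, normalized to positive control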
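Test system: CHO-CHOP cells, stable luciferase reporter of PERK-eIF2a-CHOP signalling | Quantity: 500 CHO-CHOP cells per well | Buffer or medium: F12 plus 10% serum | Compound dosing: 10 µM single point, 0.5% DMSO | Schedule: 6 h compound treatment, 37 °C | Signal: Luciferase luminescence | Control set: Tunicamycin high control, DMSO low control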
CHOP UPR conf = apoptotic UPR (CHOP) activation, confirmed. shares compounds with UPR CHOP act. CHO-CHOP cells, CHOP-luciferase reporter luminescence; percent of tunicamycin response, DMSO as zero. activation, % at 10 µM. actives 64% (n = 1,000). AID 463112; in the data active = activation above about 33%
UPR XBP1 confirm = confirmation of adaptive unfolded protein response (XBP1) activators; shares compounds with UPR XBP1 act; CHO-XBP1 IRE1-XBP1 luciferase reporter, luminescence; activation, % at 20 µM; actives 63% (n = 1,000); AID 485299;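 active = reporter signal at least 30% of the positive control's activation in two or more of four replicate wells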
Mdm2-MdmX conf = confirmation of human Mdm2/MdmX interaction inhibitors. shares compounds with Mdm2 MdmX PPI. Mdm2-MdmX binding, luminescent assay. inhibition, % at 8 µM. actives 55% (n = 10,000). AID 489028; in the data active = inhibition above about 40%
FLuc counter = inhibits full-length luciferase, flagging false Mdm2/MdmX hits; inhibition, % at 8 µM; AID 504607; SaOS-2 full-length luciferase counterscreen, luminescence; shares compounds with Mdm2 MdmX PPI; actives 77% (n = 6,200);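 active = mean inhibition at 8 µM reaching about 37%, which flags the compound as non-specific, limit read from the data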;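 note: p53-null SaOS-2 cells with luciferase driven by a doxycycline-inducible promoter; compound on cells about two nights before reading with doxycycline added after day one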
A number is an active result. Sampled rows, rich in hits. Any-hit rate of the full collection: about 4%.

Results for O=C(Nc1ccc2oc(-c3ccncc3)nc2c1)c1ccc([N+](=O)[O-])o1 ?
ABHD5-PLIN5 inh: inactive; UPR XBP1 act: inactive; Exocytosis inh: inactive; Mdm2 MdmX PPI: 56; UPR CHOP act: 162; CHOP UPR conf: 46; Mdm2-MdmX conf: 44; FLuc counter: 45

Results for Cc1ccc(NC(=O)Nc2nc3ccc(S(C)(=O)=O)cc3s2)cc1 ?
ABHD5-PLIN5 inh: inactive; UPR XBP1 act: inactive; Exocytosis inh: inactive; Mdm2 MdmX PPI: inactive; UPR CHOP act: inactive

What do the screens show for `COC(=O)c1cc(=O)n(Cc2ccco2)c(=Nc2ccc(F)c(Cl)c2)s1`?
ABHD5-PLIN5 inh: inactive; UPR XBP1 act: inactive; Exocytosis inh: inactive; Mdm2 MdmX PPI: 100; UPR CHOP act: 55; CHOP UPR conf: 54; Mdm2-MdmX conf: inactive; FLuc counter: 65

How did O=C(Nc1ccc2oc(-c3ccncc3)nc2c1)c1ccccc1 do in these assays?
ABHD5-PLIN5 inh: inactive; UPR XBP1 act: inactive; Exocytosis inh: inactive; Mdm2 MdmX PPI: inactive; UPR CHOP act: inactive

Results for N#C/C(=C\c1cccnc1)C(=O)Nc1ccc(S(N)(=O)=O)cc1 ?
ABHD5-PLIN5 inh: inactive; UPR XBP1 act: inactive; Exocytosis inh: inactive; Mdm2 MdmX PPI: inactive; UPR CHOP act: inactive

How did O=C(COCC(=O)N1CCOCC1)N1CCOCC1 do in these assays?
ABHD5-PLIN5 inh: inactive; UPR XBP1 act: inactive; Exocytosis inh: inactive; Mdm2 MdmX PPI: inactive; UPR CHOP act: inactive

Results for COc1ccc2cc1Oc1ccc(cc1)CC1c3c(cc(OC)c4c3Oc3cc5c(cc3O4)CCNC5C2)CCN1C (centres undefined) ?
ABHD5-PLIN5 inh: inactive; UPR XBP1 act: 52; Exocytosis inh: inactive; Mdm2 MdmX PPI: 100; UPR CHOP act: 41; CHOP UPR conf: 39; UPR XBP1 confirm: 30; Mdm2-MdmX conf: 100; FLuc counter: inactive

Results for O=C(CN1C(=O)NC2(CCCCC2)C1=O)N1CCN(S(=O)(=O)c2cccc([N+](=O)[O-])c2)CC1 ?
ABHD5-PLIN5 inh: inactive; UPR XBP1 act: inactive; Exocytosis inh: inactive; Mdm2 MdmX PPI: inactive; UPR CHOP act: inactive

What do the screens show for `N#C/C(=C\c1ccncc1)c1nc2c(s1)CCCC2`?
ABHD5-PLIN5 inh: inactive; UPR XBP1 act: inactive; Exocytosis inh: inactive; Mdm2 MdmX PPI: inactive; UPR CHOP act: inactive

What do the screens show for `O=C(Nc1ccc2oc(-c3ccc4ccccc4c3)nc2c1)c1ccc2c(c1)OCCO2`?
ABHD5-PLIN5 inh: inactive; UPR XBP1 act: 200; Exocytosis inh: inactive; Mdm2 MdmX PPI: 80; UPR CHOP act: 40; CHOP UPR conf: 105; Mdm2-MdmX conf: inactive

What do the screens show for `COc1ccc2[nH]cc(C(=O)CCl)c2c1`?
ABHD5-PLIN5 inh: inactive; UPR XBP1 act: inactive; Exocytosis inh: inactive; Mdm2 MdmX PPI: 95; UPR CHOP act: 102; CHOP UPR conf: 39; Mdm2-MdmX conf: 100; FLuc counter: 51

How did CCOC(=O)c1c2ccc(OCC(=O)N/N=C/c3ccc(C)cc3)cc2n2ccccc12 do in these assays?
ABHD5-PLIN5 inh: inactive; UPR XBP1 act: 123; Exocytosis inh: inactive; Mdm2 MdmX PPI: 84; UPR CHOP act: 158; CHOP UPR conf: 61; UPR XBP1 confirm: 106; Mdm2-MdmX conf: 79; FLuc counter: 107

How did Cc1ccc(NC(=O)CCC(=O)c2ccccc2)cc1 do in these assays?
ABHD5-PLIN5 inh: inactive; Exocytosis inh: inactive

What do the screens show for `CC(C)C(=O)N1CCN(c2ccc(NC(=O)c3ccc([N+](=O)[O-])o3)cc2)CC1`?
ABHD5-PLIN5 inh: inactive; UPR XBP1 act: inactive; Exocytosis inh: inactive; Mdm2 MdmX PPI: 72; UPR CHOP act: 108; CHOP UPR conf: 71; Mdm2-MdmX conf: 52; FLuc counter: inactive

What do the screens show for `CCN(C[C@H]1N[C@@](Cc2ccccc2)(C(=O)OC)[C@H]2C(=O)N(Cc3ccccc3)C(=O)[C@@H]12)C(=O)Nc1ccc(F)cc1`?
ABHD5-PLIN5 inh: inactive; UPR XBP1 act: inactive; Exocytosis inh: inactive; Mdm2 MdmX PPI: inactive; UPR CHOP act: inactive

How did O=C(Nc1ccc(-c2nc3ncccc3o2)cc1)c1ccc([N+](=O)[O-])o1 do in these assays?
ABHD5-PLIN5 inh: inactive; UPR XBP1 act: inactive; Exocytosis inh: inactive; Mdm2 MdmX PPI: 55; UPR CHOP act: 313; CHOP UPR conf: 135; Mdm2-MdmX conf: 49; FLuc counter: 54

How did Cc1ccc(-c2nc(SCC(=O)Nc3cc(C)on3)c3c(=O)n(C)c(=O)n(C)c3n2)cc1 do in these assays?
ABHD5-PLIN5 inh: inactive; UPR XBP1 act: inactive; Exocytosis inh: inactive; Mdm2 MdmX PPI: 77; UPR CHOP act: 58; CHOP UPR conf: 104; Mdm2-MdmX conf: inactive

Results for CC(C)S(=O)(=O)N1CCCC(c2cc(C(=O)NCc3cccnc3)no2)C1 (centres undefined) ?
ABHD5-PLIN5 inh: inactive; Exocytosis inh: inactive

How did COc1cccc(N=Nc2ccc3cccnc3c2O)c1 do in these assays?
ABHD5-PLIN5 inh: inactive; UPR XBP1 act: inactive; Exocytosis inh: inactive; Mdm2 MdmX PPI: 91; UPR CHOP act: 127; CHOP UPR conf: 86; Mdm2-MdmX conf: 90; FLuc counter: inactive

How did COC(=O)c1ccc(OC)c(CSc2nnc(COc3ccc(Cl)cc3)o2)c1 do in these assays?
ABHD5-PLIN5 inh: inactive; UPR XBP1 act: inactive; Exocytosis inh: inactive; Mdm2 MdmX PPI: inactive; UPR CHOP act: inactive

What do the screens show for `CC(O)CNc1nc2sc3c(c2c(=O)n1Cc1ccco1)CCCCC3` (centres undefined)?
ABHD5-PLIN5 inh: inactive; UPR XBP1 act: inactive; Exocytosis inh: inactive; Mdm2 MdmX PPI: inactive; UPR CHOP act: inactive

What do the screens show for `CN(C)CC(CCC(CN(C)C)C(O)(c1ccccc1)c1ccccc1)C(O)(c1ccccc1)c1ccccc1` (centres undefined)?
UPR XBP1 act: 35; Mdm2 MdmX PPI: 100; UPR CHOP act: 77; CHOP UPR conf: 84; UPR XBP1 confirm: 43; Mdm2-MdmX conf: 99; FLuc counter: 52

What do the screens show for `COc1cccc(N=Nc2ccc(O)c3ncccc23)c1`?
ABHD5-PLIN5 inh: inactive; UPR XBP1 act: inactive; Exocytosis inh: inactive; Mdm2 MdmX PPI: 82; UPR CHOP act: 107; CHOP UPR conf: 86; Mdm2-MdmX conf: 92; FLuc counter: inactive
